The results in this text go back to ChEMBL document CHEMBL4765342, “Substituted benzothiophene and benzofuran derivatives as a novel class of bone morphogenetic Protein-2 upregulators: Synthesis, anti-osteoporosis efficacies in ovariectomized rats and a zebrafish model, and ADME properties” (Eur J Med Chem, 2020).

Each structure is given as a SMILES string. Activity calls are given as the source filed them. The rule behind the calls is not given here.

Data set [1] in a line: in vitro. To be noted: human, microsomes.
A short description of data set [2]: in vitro. To be noted: human.
Data set [3] in a line: Solubility in PBS buffer at pH 7.4 assessed as precipitation of compound at 10000 nM. The class given is physicochemical. To be noted: pH 7.4, 10 µM.
The nature of data set [4]: Solubility in PBS buffer at pH 7.4 assessed as precipitation of compound at 5000 nM. The conditions noted are these: pH 7.4, 5 µM. The class given is physicochemical.
Data set [5] can be described thus: Solubility in PBS buffer at pH 7.4 assessed as precipitation of compound at 2500 nM. In kind it is physicochemical. To be noted: pH 7.4, 2.5 µM.
Data set [6] in a line: Solubility in PBS buffer at pH 7.4 assessed as precipitation of compound at 1250 nM. In kind it is physicochemical. The conditions noted are these: pH 7.4, 1.25 µM.
A short description of data set [7]: Solubility in PBS buffer at pH 7.4 assessed as precipitation of compound at 625 nM. To be noted: pH 7.4, 0.625 µM. In kind it is physicochemical.
A short description of data set [8]: Solubility in PBS buffer at pH 7.4 assessed as precipitation of compound at 312.5 nM. In kind it is physicochemical. To be noted: pH 7.4, 0.3125 µM.
Data set [9] in a line: Solubility in PBS buffer at pH 7.4 assessed as precipitation of compound at 156.25 nM. In kind it is physicochemical. To be noted: pH 7.4, 0.15625 µM.
The nature of data set [10]: Apparent permeability across apical to basolateral side in human Caco-2 cells at 10 uM incubated for 2 hrs LC-MS/MS analysis. The class given is ADME, cell-based. To be noted: for Papp A→B at 2 h, 10 µM: Caco-2. The gist of the method:
(§1)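 Caco-2 monolayers, apical to basolateral direction. Plates preincubated 30 min at 37 °C, then exposed to 10 µM compound for 2 h at 37 °C without shaking. Donor and receiver samples were quenched, centrifuged and measured by LC/MS/MS, in duplicate. Papp calculated from receiver concentration, area and time. Monolayer integrity checked by TEER and by Lucifer yellow leakage (30 min, 37 °C, ex 485/em 530 nm).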
(Caco-2 cells form a polarised layer with tight junctions and transporters.)

A short description of data set [11]: Permeability across apical to basolateral side in human Caco-2 cells assessed as transepithelial electrical resistance at 10 uM incubated for 2 hrs LC-MS/MS analysis. In kind it is ADME, cell-based. To be noted: caco-2, 2 h. The gist of the method: as §1
Data set [12] can be described thus: Permeability across apical to basolateral side in human Caco-2 cells assessed as […] yellow leakage at 10 uM incubated for 2 hrs LC-MS/MS analysis. The class given is ADME, cell-based. To be noted: caco-2, 2 h. The gist of the method: as §1
Data set [13] in a line: Toxicity in Kunming mouse assessed as organism death administered orally for 3 days and observed for 17 days starting from drug administration. To be noted: in vivo, po, 408 h, time 17 day.
For data set [14], the system named is Rattus norvegicus. Nature of the data set: Antiosteoporotic activity in Sprague-Dawley rat model of OVX-induced bone loss assessed as increase in trabecular bone volume at 30 mg/kg, ig administered for 3 months with 1 day break after 6 consecutive days administration. The class given is functional, organism-based. The gist of the method:
(§2)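 Female SD rats given bilateral ovariectomy (sham: fat tissue removed instead), adapted 1 week beforehand; dosing began on postoperative day 10, n = 10 per group. Test drugs as 3 mg/mL suspension by gavage; raloxifene hydrochloride at 0.5 mg/mL. Controls got water. Tetracycline 30 mg/kg ip 16 and 3 days before euthanasia. Tibia stained sections give trabecular morphology and TBV%. BMD of L4-6 measured by densitometry under pentobarbital 45 mg/kg anaesthesia. Reported as mean ± SD.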

The subject of data set [15] is Rattus norvegicus. Briefly: Antiosteoporotic activity in Sprague-Dawley rat model of OVX-induced bone loss assessed as increase in trabecular bone mineral density at 30 mg/kg, ig administered for 3 months with 1 day break after 6 consecutive days administration. In kind it is functional, organism-based. The gist of the method:
as §2

Molecule `CN(C)CCCOc1nn(Cc2ccccc2)c2ccccc12` [BENZYDAMINE] showed a half-life at 0.5 h, 100 µM in [1] of 43.1 min. In data set [2] (microsomes), this molecule returned a microsomal CLint at 0.5 h, 100 µM of 16.1 µL/min/mg.

Take `CN(C)CCCOC(=O)c1cc2cc3c(cc2s1)OCO3`: the solubility result in data set [3] is recorded as “Insoluble”; in [4], “Insoluble”; in data set [5], “Insoluble”; in data set [6], “Insoluble”; in data set [7], “Soluble”; in [8] it was “Soluble”. In addition, in data set [9], the solubility entry is “Soluble”.

Turning to `CCOC(=O)c1cc2cc3c(cc2s1)OCO3`, the solubility entry in data set [3], in data set [4], in [5], in data set [6], in data set [7] and in [8] was “Insoluble” throughout. In addition, the solubility result in data set [9] is given as “Soluble”.

Turning to `COCCc1ccc(OCC(O)CNC(C)C)cc1` (stereo unspecified) [METOPROLOL], the Papp A→B at 2 h, 10 µM in [10] came out at 32.6 ×10⁻⁶ cm/s. Moreover, the Activity is 326 Ω·cm² in [11] and 0.154% in [12]. Moreover, the half-life at 0.5 h, 100 µM in [1] was 159 min. In addition, the microsomal CLint at 0.5 h, 100 µM in data set [2] (liver microsomes) came to 4.35 µL/min/mg.

Turning to `COc1ccc2cc(C(=O)OCCN3CCOCC3)oc2c1`, the solubility entry in data set [3] was “Insoluble”; in [4] it was “Soluble”; in data set [5], “Soluble”; in [6], “Soluble”; in data set [7], “Soluble”; in data set [8], “Soluble”. Moreover, the solubility entry in data set [9] is “Soluble”.

Consider `COc1ccc2cc(C(=O)OCCP(=O)(O)O)oc2c1` [listing 1 of 2 here], for which the solubility entry in [3], in [4], in data set [5], in data set [6], in data set [7] and in data set [8] was “Soluble” throughout. For the same molecule, the solubility entry in data set [9] is “Soluble”.

In the case of `CCOC(=O)c1cc2ccc(OC)cc2s1`, the solubility result in data set [3], in [4], in data set [5], in data set [6], in data set [7] and in data set [8] was “Insoluble” throughout. Further, the solubility result in data set [9] is “Insoluble”.

Regarding `CC[C@H]1OC(=O)[C@H](C)[C@@H](O[C@H]2C[C@@](C)(OC)[C@@H](O)[C@H](C)O2)[C@H](C)[C@@H](O[C@@H]2O[C@H](C)C[C@H](N(C)C)[C@H]2O)[C@](C)(O)C[C@@H](C)C(=O)[C@H](C)[C@@H](O)[C@]1(C)O` [ERYTHROMYCIN], in data set [10] (caco-2, 2 h, 10 µM), the Papp is reported as 0.0324 10^-6 cm/s. Further, the values for the Activity in data set [11] and in data set [12] were 396 Ω·cm² and 0.137%, respectively.

With `COc1ccc2cc(C(=O)OCCCN(C)C)sc2c1.CS(=O)(=O)O`, the LD50 in data set [13] was over 500 mg/kg/day.

Consider `COc1ccc2cc(C(=O)N(C)CCN(C)C)oc2c1`, for which the solubility result in data set [3] is reported as “Insoluble”; in data set [4], “Insoluble”; in data set [5], “Soluble”; in [6], “Soluble”; in data set [7], “Soluble”; in data set [8] it was “Soluble”. Besides, in [9], the solubility entry is “Soluble”.

For the molecule `COc1ccc2cc(C(=O)OCCCN(C)C)sc2c1` [listing 1 of 2 here], the solubility result was “Insoluble” in data set [3]; “Insoluble” in data set [4]; “Insoluble” in data set [5]; “Insoluble” in [6]; “Soluble” in [7]; “Soluble” in data set [8]. In [9], the solubility result is recorded as “Soluble”.

Regarding `CCOc1ccc(NC(C)=O)cc1` [PHENACETIN], the half-life at 0.5 h, 100 µM in data set [1] is 26.5 min. The same molecule came in with a microsomal CLint at 0.5 h, 100 µM in [2] (liver microsomes) of 26.2 µL/min/mg.

Regarding `COc1ccc2cc(C(=O)OCP(=O)(O)O)oc2c1`, the solubility entry in [3] is reported as “Insoluble”; in [4], “Soluble”; in data set [5] it was “Soluble”; in data set [6], “Soluble”; in data set [7] it was “Soluble”; in [8], “Soluble”. Further, the solubility result in data set [9] is recorded as “Soluble”.

`CCCCOC(=O)c1cc2ccc(OC)cc2s1`: the solubility result in data set [3] is “Insoluble”; in data set [4] it was “Insoluble”; in data set [5], “Insoluble”; in [6], “Insoluble”; in data set [7], “Insoluble”; in [8], “Soluble”. For the same molecule, in [9], the solubility entry is listed as “Soluble”.

Consider `COc1ccc2cc(C(=O)OCCCN(C)C)oc2c1`, for which the solubility result is “Insoluble” in [3]; “Soluble” in data set [4]; “Soluble” in [5]; “Soluble” in data set [6]; “Soluble” in data set [7]; “Soluble” in data set [8]. The solubility entry in data set [9] is “Soluble”.

Turning to `COc1ccc2cc(C(=O)OCCCN(C)C)sc2c1` [listing 2 of 2 here], the result in data set [14] and in data set [15] was Active.

As to `O=C(OCCN1CCOCC1)c1cc2cc3c(cc2s1)OCO3` [listing 1 of 2 here], the outcome in data set [14] and in data set [15] was Active.

On to `COc1ccc2cc(C(=O)OCCP(=O)([O-])[O-])oc2c1.[Na+].[Na+]`, for which, in [13], the LD50 was over 500 mg/kg/day.

Take `COc1ccc2cc(C(=O)OCCN(C)C)oc2c1`: the solubility entry is “Insoluble” in data set [3]; “Soluble” in data set [4]; “Soluble” in [5]; “Soluble” in data set [6]; “Soluble” in [7]; “Soluble” in data set [8]. Further, the solubility entry in data set [9] is “Soluble”.

`COc1ccc2cc(C(=O)OCCN(C)C)oc2c1.CS(=O)(=O)O`: the LD50 in [13] was over 500 mg/kg/day.

Consider `O=C(OCCN1CCOCC1)c1cc2cc3c(cc2s1)OCO3` [listing 2 of 2 here], for which the solubility result in data set [3] is given as “Insoluble”; in data set [4], “Insoluble”; in data set [5], “Insoluble”; in [6] it was “Soluble”; in [7] it was “Soluble”; in data set [8], “Soluble”. Moreover, in data set [9], the solubility entry is “Soluble”.

For the molecule `COc1ccc2cc(C(=O)NCCN(C)C)oc2c1`, the solubility result was “Insoluble” in [3]; “Insoluble” in [4]; “Soluble” in data set [5]; “Soluble” in [6]; “Soluble” in data set [7]; “Soluble” in [8]. For the same molecule, the solubility result in data set [9] is listed as “Soluble”.

On to `CN/C(=N/CCSCc1nc[nH]c1C)NC#N` [CIMETIDINE], for which the Papp A→B at 2 h, 10 µM in [10] turned out to be 0.679 ×10⁻⁶ cm/s. The Activity was 318 Ω·cm² in data set [11] and 0.134% in data set [12].

As for `COc1ccc2cc(C(=O)OCCP(=O)(O)O)oc2c1` [listing 2 of 2 here], the result in [14] and in data set [15] was Active.

As to `CN(C)CCNC(=O)c1cc2cc3c(cc2s1)OCO3`, the solubility entry in data set [3] is recorded as “Insoluble”; in data set [4] it was “Insoluble”; in data set [5], “Insoluble”; in data set [6] it was “Insoluble”; in [7] it was “Soluble”; in [8], “Soluble”. Moreover, the solubility result in [9] was “Soluble”.

Take `CS(=O)(=O)O.O=C(OCCN1CCOCC1)c1cc2cc3c(cc2s1)OCO3`: the LD50 in data set [13] is listed as over 500 mg/kg/day.

In data set [2] (microsomes), `O=C(O)Cc1ccccc1Nc1c(Cl)cccc1Cl` [DICLOFENAC] registered a microsomal CLint at 0.5 h, 100 µM of 197 µL/min/mg.

For `CN(C)CCOC(=O)c1cc2cc3c(cc2s1)OCO3`, the solubility result is “Insoluble” in data set [3]; “Insoluble” in data set [4]; “Insoluble” in data set [5]; “Soluble” in [6]; “Soluble” in [7]; “Soluble” in data set [8]. In addition, the solubility result in data set [9] was “Soluble”.

As usually defined, the half-life is how long it takes for the measured level to halve. Lower therefore signals fast loss. By microsomal CLint is commonly meant a measure of how fast metabolising enzymes remove a compound, apart from limits set by blood flow. High values mean faster metabolism, low ones greater metabolic stability. For orientation: Papp A→B means the apparent permeability from the apical to the basolateral side of a cell layer. One may read the LD50 as the dose at which mortality reaches 50%.
